Data set [1] has as its target Replicase polyprotein 1ab (Severe acute respiratory syndrome coronavirus 2) (UniProt P0DTD1). The experiment in a line: Inhibition of N-terminal 6His/SUMO-tagged SARS-CoV-2 NSP14 expressed in Escherichia coli Rosetta 2 (DE3) PlysS cells using 5'GpppACCCCCCCCC-Biotin 3' and 3H-SAM as substrates at 300 uM incubated for 30 mins by TopCount scintillation proximity assay relative to control. A general note: Scintillation proximity formats need no separation of bound from free tracer.

The species named for data set [2] is Homo sapiens. The experiment in a line: Inhibition of MDH (unknown origin) using oxaloacetic acid as substrate preincubated with compound for 5 mins followed by substrate addition and measured after 1.5 min in the presence of NADH by absorbance based plate reader analysis. The following applies: time 6.5 min. The method, boiled down:
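MDH assay at room temperature in 50 mM KPi, pH 7.0, with 1% v/v DMSO final. Compound preincubated 5 min with 2 nM enzyme. Reaction started with 200 μM NADH plus 200 μM oxaloacetic acid, and absorbance followed at 340 nm for 1 min 30 s. Initial rate divided by the DMSO control rate. Single top concentration in triplicate; eight-point half-log curves in triplicate where inhibition exceeded 40%.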

Data set [3] deals with Replicase polyprotein 1ab (Severe acute respiratory syndrome coronavirus 2) (UniProt P0DTD1). Description: Competitive inhibition of N-terminal 6His/SUMO-tagged SARS-CoV-2 NSP14 expressed in Escherichia coli Rosetta 2 (DE3) PlysS cells using 5'GpppACCCCCCCCC-Biotin 3' and 3H-SAM as substrates at increasing concentration incubated for 30 mins by TopCount scintillation proximity assay. The method in brief:
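Competition pattern read from IC50 shifts. […] Separately, SAM fixed at 1.25 μM (5× Km) with RNA varied up to 0.5 μM (10× Km). A linear rise of IC50 with substrate concentration was taken as competitive inhibition.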

Data set [4] deals with Replicase polyprotein 1ab (Severe acute respiratory syndrome coronavirus 2, UniProt P0DTD1). Description: (§1) Inhibition of N-terminal 6His/SUMO-tagged SARS-CoV-2 NSP14 expressed in Escherichia coli Rosetta 2 (DE3) PlysS cells using 5'GpppACCCCCCCCC-Biotin 3' and 3H-SAM as substrates incubated for 30 mins by TopCount scintillation proximity assay.
For data set [5], the species on record is Homo sapiens. Description: Inhibition of MDH (unknown origin) using oxaloacetic acid as substrate preincubated with compound for 5 mins followed by substrate addition and measured after 1.5 min in the presence of NADH and 0.01% Triton-X 100 by absorbance based plate reader analysis. To be noted: time 6.5 min. The method in brief:
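Detergent-reversal MDH assay: 50 mM KPi, pH 7.0, with 1% v/v DMSO and 0.01% v/v Triton X-100. Enzyme at 2 nM preincubated 5 min with compound, then started with 200 μM NADH plus 200 μM oxaloacetate. A340 read for 1 min 30 s, rate normalised to DMSO control. Eight-point half-log curves in triplicate.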

The subject of data set [6] is Bacteria. Description: Inhibition of beta-lactamase AmpC (unknown origin) pre-incubated with compound for 5 mins followed by substrate addition and measured after 1.5 mins by absorbance based plate reader analysis. The following applies: time 6.5 min. The method, boiled down: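 AmpC at 2 nM preincubated 5 min with compound at room temperature in 50 mM KPi, pH 7.0, with 1% v/v DMSO. Started with 50 μM CENTA (read at 405 nm) or 50 μM nitrocefin (read at 490 nm), monitored 1 min 30 s. Initial rate taken as % of DMSO control. Top concentration in triplicate; eight-point half-log curves in triplicate where inhibition exceeded 40%.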

For data set [7], the target named is Replicase polyprotein 1ab (Severe acute respiratory syndrome coronavirus 2) (UniProt P0DTD1). Description: Reversible inhibition of N-terminal 6His/SUMO-tagged SARS-CoV-2 NSP14 expressed in Escherichia coli Rosetta 2 (DE3) PlysS cells using 5'GpppACCCCCCCCC-Biotin 3' and 3H-SAM as substrates at increasing concentration incubated for 30 mins by TopCount scintillation proximity assay.

Data set [8] in a line: Aggregation property of the compound in KPi buffer at pH 7.0 assessed as formation of colloid-like particles by dynamic light scattering analysis. The data set is classed as physicochemical. The method in brief: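 Compounds diluted as 8-point half-log series in filtered 50 mM KPi, pH 7.0, with 1% v/v DMSO final. Particles detected by dynamic light scattering, triplicate at each concentration. CAC taken as the intersection of separate nonlinear fits to aggregating (>10^6 scattering intensity) and non-aggregating data.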

The subject of data set [9] is Bacteria. Description: Inhibition of beta-lactamase AmpC (unknown origin) pre-incubated with compound for 5 mins followed by substrate addition and measured after 1.5 mins in the presence of 0.01% Triton-X 100 by absorbance based plate reader analysis. To be noted: time 6.5 min. The method, boiled down: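 AmpC detergent-reversal assay: 50 mM KPi, pH 7.0, with 1% v/v DMSO and 0.01% v/v Triton X-100. Enzyme at 2 nM preincubated 5 min with compound, then 50 μM CENTA (405 nm) or nitrocefin (490 nm) added. Absorbance followed for 1 min 30 s and rate normalised to DMSO. Eight-point half-log curves in triplicate.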

The target in data set [10] is Replicase polyprotein 1ab (Severe acute respiratory syndrome coronavirus 2) (UniProt P0DTD1). The experiment in a line: Inhibition of N-terminal 6His/SUMO-tagged SARS-CoV-2 NSP14 expressed in Escherichia coli Rosetta 2 (DE3) PlysS cells using 5'GpppACCCCCCCCC-Biotin 3' and 3H-SAM as substrates at 100 uM incubated for 30 mins by TopCount scintillation proximity assay relative to control.

Data set [11] shares this target. Description: Irreversible covalent inhibition of N-terminal 6His/SUMO-tagged SARS-CoV-2 NSP14 expressed in Escherichia coli Rosetta 2 (DE3) PlysS cells using 5'GpppACCCCCCCCC-Biotin 3' and 3H-SAM as substrates assessed as adduct formation at 50 uM measured upto 18 hrs by mass spectrometric analysis. The method, boiled down: (§2)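 1 μM enzyme held alone or with 50 or 500 μM compound at room temperature. Sampled at 0, 2, 4, 8 and 18 h by QTof MS in 0.05% formic acid; intact mass deconvoluted from 700–1400 m/z.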

The target is the same in data set [12]. Described as §1.
The target is the same in data set [13]. The experiment in a line: Irreversible covalent inhibition of N-terminal 6His/SUMO-tagged SARS-CoV-2 NSP14 expressed in Escherichia coli Rosetta 2 (DE3) PlysS cells using 5'GpppACCCCCCCCC-Biotin 3' and 3H-SAM as substrates assessed as adduct formation at 500 uM measured upto 18 hrs by mass spectrometric analysis. The method in brief: as §2
The target is the same in data set [14]. Description: Irreversible covalent inhibition of N-terminal 6His/SUMO-tagged SARS-CoV-2 NSP14 expressed in Escherichia coli Rosetta 2 (DE3) PlysS cells using 5'GpppACCCCCCCCC-Biotin 3' and 3H-SAM as substrates assessed as adduct formation incubated for 2 hrs by mass spectrometric analysis. The method in brief:
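Nsp14 incubated with 20-fold molar excess of compound for 2 h at 20 °C, then taken into 0.1% formic acid. Separated by HPLC on a 5–95% acetonitrile/water gradient and analysed by ESI time-of-flight MS for protein mass shift.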

Data set [15] has the same target. The experiment in a line: Non-covalent inhibition of N-terminal 6His/SUMO-tagged SARS-CoV-2 NSP14 expressed in Escherichia coli Rosetta 2 (DE3) PlysS cells using 5'GpppACCCCCCCCC-Biotin 3' and 3H-SAM as substrates incubated for 30 mins by TopCount scintillation proximity assay. The method in brief:
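Radiometric N7-MTase assay tracking [3H]-methyl transfer from SAM onto the cap of […] RNA, run with 0.01% v/v Triton X-100. Concentration–response in triplicate to give IC50.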

Data set [16] shares this target. The experiment in a line: Inhibition of N-terminal 6His/SUMO-tagged SARS-CoV-2 NSP14 expressed in Escherichia coli Rosetta 2 (DE3) PlysS cells using 5'GpppACCCCCCCCC-Biotin 3' and 3H-SAM as substrates at 30 to 50 uM incubated for 30 mins by TopCount scintillation proximity assay relative to control. The following applies: dose 30-50 µM.

Active and inactive are the calls of the source. The calls are words filed in the database; no cut-off is given here.

Turning to `Oc1ccccc1-c1ncnc2[nH]ccc12`, the inhibition in data set [1] is > 50%. Besides, the inhibition result in data set [2], in data set [3], in [6] and in [7] was “Active” in each case. In data set [4], this compound gave an IC50 of 12 µM. In [5], the inhibition entry is “inactive”.
With `N#Cc1c(C(=O)NCc2ccc(O)c([N+](=O)[O-])c2)[nH]c2ccccc12`, the inhibition entry in data set [2] and in data set [6] was “Active” in each case. In data set [4], this compound gave an IC50 of 27 µM. The inhibition entry in [5] and in data set [9] was “inactive” throughout. Also, the outcome in data set [8] was Active.
As to `O=Cc1nc2ccccn2c1C=C1COC1`, the IC50 in data set [4] was found to be 11 µM. Further, the inhibition in data set [10] was > 50%.
As for `Nc1cn2cc(-c3cscc3Cl)ncc2n1`, the inhibition in [1] is > 50%. Moreover, the IC50 in [4] was 78 µM.
Regarding `Cn1c(C(=O)NCc2ccc(O)c([N+](=O)[O-])c2)c(Br)c2ccccc21`, the inhibition result in data set [2] and in data set [6] was “Active” each time. In [4], the midpoint of inhibition, the IC50, lay at 19 µM. Also, the inhibition result in data set [5] and in data set [9] was “inactive” each time. The result in data set [8] was Active.
The compound `C=CC(=O)NCC(=O)C(=O)N1CCC(C2C(=O)Nc3cc(Cl)ccc32)CC1` (stereo not given) displayed an IC50 in data set [4] of 7 µM. Further, the inhibition entry in [11] was “Active”.
Take `O=C(OCc1cn2cc(Br)ccc2n1)c1cc(-c2ccco2)[nH]n1`: it took 6 µM to reach half-maximal inhibition in data set [4] (IC50).
As to `C#Cc1cccc(NC(=O)c2cccc(-c3cnc4[nH]c(=O)n(C)c4c3)c2)c1`, the inhibition result in [2] and in data set [6] was “inactive” throughout. The CAC in [8] worked out at 10 µM.
As to `Cc1nc2ncc(-c3c[nH]nn3)cc2[nH]1`, the inhibition in data set [1] was > 50%. The compound also returned an IC50 in data set [4] of 127 µM. Also, the outcome in data set [8] was Active.
With `C=C(Cl)COC(=O)c1cnc2[nH]ccc2c1`, the inhibition in data set [1] is > 50%. In addition, the inhibition result in data set [2] was “Active”. Further, the IC50 in data set [4] was determined as 31 µM.
With `Cc1c(C(=O)/C=C/c2cc(Br)c(O)cc2F)c(C#N)c2n1CCC2`, the inhibition entry in data set [2] and in [6] was “Active” each time. The inhibition entry in data set [5] and in data set [9] was “inactive” throughout. Also, the result in data set [8] was Active.
With `O=C(NC1CSC1)c1ncnn2cccc12`, the inhibition in data set [1] was > 50%. This compound also came in with an IC50 in [4] of 62 µM. Moreover, the outcome in [8] was Active.
Consider `CN(C)c1cncc(NC(=O)c2ccc(C=O)cc2O)c1`, for which the inhibition entry in data set [2] and in data set [6] was “inactive” in each case. Moreover, the midpoint of inhibition in data set [4], the IC50, lay at 12 µM. Further, the inhibition in data set [10] was > 50%.
As for `CN(Cc1ccncc1)c1cc(Br)ncn1`, the inhibition in data set [1] is > 50%. This compound came in with an IC50 in data set [4] of 170 µM. Besides, in [8], the outcome was Active.
For `Cc1cc(C(=O)Nc2cccc(N3CCNC3=O)c2C)sc1C=O`, 3.5 µM corresponded to half-maximal inhibition in data set [4] (IC50). Besides, the inhibition in data set [10] was > 50%.
With `CC(C)SCn1cnc2cnn(C)c2c1=O`, the inhibition in data set [1] is > 50%. Also, the inhibition entry in data set [2] is “Active”. For the same compound, in [4], the midpoint of inhibition, the IC50, lay at 59 µM. The inhibition result in [5] is “inactive”. Besides, the result in data set [8] was Active.
Consider `O=Cc1cc(F)c(C(=O)Nc2cc(Cl)c3c(c2)OCCO3)cc1F`, for which 25 µM corresponded to half-maximal inhibition in data set [4] (IC50). Besides, in [10], the inhibition was > 50%.
For the compound `Cn1ncc(N)c1-c1cc2ccccc2[nH]1`, the inhibition in data set [1] is > 50%. The compound further showed an IC50 in data set [4] of 341 µM. Further, the result in [8] was Active.
On to `CCC(=O)NCCC(=O)N1CCC(C2C(=O)Nc3cc(Cl)ccc32)CC1` (stereo not given), for which the inhibition entry in data set [12] is “inactive”.
In data set [4], `COc1cc(F)cc(NC(=O)c2cccc(-c3cnc4[nH]c(=O)n(C)c4c3)c2)c1` displayed an IC50 of 14 µM.
On to `C=CC(=O)NCCC(=O)N1CCC(C2C(=O)Nc3cc(Cl)ccc32)CC1` (stereo not given), for which the inhibition result in data set [13] is “Active”. In data set [4], this compound registered an IC50 of 32 µM. Moreover, the inhibition in data set [10] was > 50%.
The compound `C=CC(=O)N(C)c1ccc(C(=O)Nc2ccc(-c3cn4ccsc4n3)cc2)cc1` gave an IC50 in [4] of 39 µM. The inhibition entry in [14] is “inactive”. The inhibition in data set [10] is > 50%.
Regarding `Cn1c(=O)[nH]c2ncc(-c3cccc(C(=O)Nc4ccc(Cl)c(CO)c4)c3)cc21`, the concentration for half-maximal inhibition (IC50) in [4] came out at 15 µM.
Regarding `Cn1c(=O)[nH]c2ncc(-c3cccc(C(=O)Nc4cccc(C#N)c4)c3)cc21`, in data set [15], the inhibition entry was “Active”. Further, the inhibition entry in data set [2] and in [6] was “inactive” each time. Moreover, in data set [16], the inhibition was > 50%. Moreover, 20 µM corresponded to half-maximal inhibition in [4] (IC50). The CAC in data set [8] was 10 µM.
As to `N#Cc1cncc(NCc2cc(Br)c[nH]2)n1`, in data set [1], the inhibition was > 50%. This compound yielded an IC50 in data set [4] of 60 µM.
With `CCc1c(C(=O)/C=C/c2ccc(O)c([N+](=O)[O-])c2)oc2ccccc12`, in data set [4], the IC50 was determined as 25 µM.

What is called inhibition is the relative decrease from the control value, in per cent. Usually IC50 stands for the point on the concentration scale where inhibition reaches its midpoint. A low value points to greater potency in that assay.

The values are drawn from ChEMBL document CHEMBL5338825, “Structure-Based Discovery of Inhibitors of the SARS-CoV-2 Nsp14 N7-Methyltransferase” (J Med Chem, 2023).
